Measurements from PubChem BioAssay.
Inconclusive results are not listed. The source made the active and inactive calls.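 Rule for the calls, unless noted: active = viability increase at or above a cutoff of the median across tested compounds plus 3 SD (cut at about 8.5% in these data, passing the limit was not always enough); inconclusive = some gains above the cutoff, reason not given; inactive = the rest.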

Columns and labels:
[1] = OD615 S. cerevisiae growth inhibition, permissive medium, pilot counter-assay, permissive growth control for S. cerevisiae lifespan shortening project (AID 705;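 active = growth inhibition above 25% in both replicates, a cutoff set 3 SD above the mean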); conditions: OD615, 24 h, at 10 µM, active compounds read high
Method in brief: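 Timing: 24 h exposure, 30 °C / Material: Saccharomyces cerevisiae strain carrying genetically modified DeaD replicative-lifespan system / Signal: OD at 615 nm / Compound: 10 µM single dose, 0.25% DMSO / Medium: SC raffinose/galactose permissive medium / Evaluation: reduction in yeast growth (OD615)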

[2] = Restrictive medium S. cerevisiae growth inhibition, OD615, pilot screen of yeast lifespan reduction project, restrictive growth control (AID 706;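 active = growth inhibition above a set limit, 3 SD over mean compound inhibition, in both replicates, cut at about 43% in these data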;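 note: modified DeaD lifespan yeast strain shifted to restrictive glucose medium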); conditions: OD615, 48 h, at 10 µM, active compounds read high
Method in brief: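 System: Engineered S. cerevisiae DeaD strain | Detection: OD615 | Buffer or medium: CSMM-D glucose medium | Doses: 10 µM compound, 0.25% DMSO | Timing: 4 h pre-growth plus 48 h compound exposure, 30 °C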

[3] = viability gain of MRP-1-high H69AR cells under doxorubicin, pilot screen, MRP-1 activator project, CellTiter-Glo, duplicate (AID 807); conditions: H69AR viability with doxorubicin, CellTiter-Glo luminescence; at 10 µM; active compounds read high;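 note: compound pretreatment 18-22 h then 72 h combined with doxorubicin; 0% = doxorubicin alone and 100% = vehicle without doxorubicin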
[4] = growth suppression of beta-catenin knockout HCT116, pilot screen, human colon tumor cells (AID 823;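 active = cell viability at or below a set limit in both duplicate runs, the limit being the all-compound median minus 4 SD, cut at about 23% in these data, passing the limit was not always enough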;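 note: 0% = wells killed by 20 µM Hyamine and 100% = untreated DMSO cell wells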); conditions: CellTiter-Glo, 60 h, at 10 µM, active compounds read low
[5] = growth suppression of PTEN-deleted HCT116, pilot screen, cell-based, HCT116 clonal line, CellTiter-Glo (AID 824;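 active = viability at or below 27.92% in each of two runs, the all-compound median minus 4 SD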;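 note: 0% = 20 µM Hyamine control and 100% = vehicle cell control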); conditions: 60 h, at 10 µM, active compounds read low
[6] = inhibitors of the yeast RAM network, pilot screen, dse1pr::URA3 reporter, 5-FOA selection (AID 869;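 active = inhibition over a set limit, the all-compound mean plus 3 SD, in both replicate runs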;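 note: 0% = DMSO wells with no growth and 100% = 10 µM 1-NA-PP1 with full growth; RAM network block rescues cells from 5-FOA so hits raise OD615 growth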); conditions: S. cerevisiae dse1pr::URA3 5-FOA growth, OD615, 2 d; at 10 µM; active compounds read high; strain carries analog-sensitive mutant Cbk1 kinase
[7] = RAM signaling pathway blockade in yeast – S. cerevisiae, Pdr1DBD-CYC8 efflux-inhibited sensitized strain, primary screen (AID 1298;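 active = RAM network inhibition above 8.4% in each of two replicates, 3 SD over the compound average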;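 note: 0% = DMSO untreated cells without growth and 100% = 10 µM 1-NA-PP1 full growth; higher means more yeast growth rescued from 5-FOA killing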); conditions: S. cerevisiae cbk1-as DSE1-URA3 strain, 5-FOA growth OD615, 2 d; at 50 µM; active compounds read high

CNC(=O)c1c(NC(=O)c2ccc(S(=O)(=O)N3CCOCC3)cc2)sc2c1CCC2
inactive: growth inhibition [1] -0.09% | growth inhibition [2] -0.055% | viability increase [3] -0.97% | viability [4] 95.9% | viability [5] 91.8% | inhibition [6] 0.78% | RAM network inhibition [7] 4.58%

CCOC(=O)c1ccc(NC(=O)CSc2nc3c(c(=O)n2C)SC(C)C3)cc1 (configuration not stated)
inactive: growth inhibition [1] 1.02% | growth inhibition [2] 7.47% | viability increase [3] -2.01% | viability [4] 72.9% | viability [5] 74.3% | inhibition [6] 0.975% | RAM network inhibition [7] 3.08%

CCOc1ccc(N(CC(=O)N2CCCC2)S(=O)(=O)c2c(C)noc2C)cc1
inactive: growth inhibition [1] -10.4% | growth inhibition [2] 3.47% | viability increase [3] -1.24% | viability [4] 98.3% | viability [5] 95.6% | inhibition [6] 1.08% | RAM network inhibition [7] 10.7%

COc1cc(CN2CCN(CCOCCO)CC2)cc(OC)c1OC
inactive: growth inhibition [1] -9.5% | growth inhibition [2] -8.52% | viability increase [3] 0.51% | viability [4] 94.5% | viability [5] 96.8% | inhibition [6] 1.11% | RAM network inhibition [7] 4.96%

COCCCNC(=O)CN1C(=O)CSc2ncccc21
inactive: growth inhibition [1] -3.21% | growth inhibition [2] 3.79% | viability increase [3] 0.91% | viability [4] 105% | viability [5] 101% | inhibition [6] 2.06% | RAM network inhibition [7] 2.8%

CCOC(=O)C1=C(C)Nc2nc(C)nn2C1c1cc(OC)ccc1OC (configuration not stated)
inactive: growth inhibition [1] 3.21% | growth inhibition [2] 4.81% | viability increase [3] -1.53% | viability [4] 108% | viability [5] 100% | inhibition [6] -1.1% | RAM network inhibition [7] -0.16%

Oc1cc(Cc2ccccc2)cnc1CN1CCOCC1
inactive: growth inhibition [1] 1.49% | growth inhibition [2] 2.83% | viability increase [3] -0.73% | viability [4] 96.8% | viability [5] 87.3% | inhibition [6] 0.81% | RAM network inhibition [7] 1.51%

COc1ccccc1N1CCN(C(=O)CCCC2=NS(=O)(=O)c3ccccc3N2)CC1
inactive: growth inhibition [1] 0.08% | growth inhibition [2] -12.7% | viability increase [3] -4.95% | viability [4] 97.3% | viability [5] 92.4% | inhibition [6] 1.4% | RAM network inhibition [7] -0.58%

CCCOC(=O)C1C2C=CC3(CN(c4ccc(Cl)c(F)c4)C(=O)C13)O2 (configuration not stated)
inactive: growth inhibition [1] 4.25% | growth inhibition [2] 0.67% | viability increase [3] -2.67% | viability [4] 93.4% | viability [5] 86.5% | inhibition [6] -0.06% | RAM network inhibition [7] 1.54%

COc1ccc(C(=O)NCC(c2cccnc2)N2CCN(c3ccc(F)cc3)CC2)cc1OC (configuration not stated)
inactive: growth inhibition [1] -12.2% | growth inhibition [2] -0.995% | viability increase [3] -3.89% | viability [4] 88.9% | viability [5] 80.8% | inhibition [6] 1.82% | RAM network inhibition [7] 4.32%

COc1ccc(-c2nc(CSCC(=O)N3CCN(C4CCCCC4)CC3)c(C)o2)cc1OC
inactive: growth inhibition [1] -5.55% | growth inhibition [2] 7.03% | viability increase [3] -1.54% | viability [4] 87.8% | viability [5] 96.3% | inhibition [6] 1.04% | RAM network inhibition [7] 2.38%

COc1cc2ccccc2cc1-c1nnc(COc2ccccc2)o1
inactive: growth inhibition [1] -8.96% | growth inhibition [2] -14.4% | viability increase [3] -2.61% | viability [4] 98.2% | viability [5] 83.4% | inhibition [6] 4% | RAM network inhibition [7] 2.39%

CCOC(=O)C1CCCN(C(=O)c2cn(C)c3ccc(S(=O)(=O)N(C)C)cc3c2=O)C1 (configuration not stated)
inactive: growth inhibition [1] -5.1% | growth inhibition [2] -1.87% | viability increase [3] 0.59% | viability [4] 97.8% | viability [5] 105% | inhibition [6] 0.48% | RAM network inhibition [7] 6.85%

CCSc1nnc(NC(=O)c2c(-c3ccccc3Cl)noc2C)s1
inactive: growth inhibition [1] 0.595% | growth inhibition [2] 2.59% | viability increase [3] -1.87% | viability [4] 97.8% | viability [5] 88.2% | inhibition [6] 1.04% | RAM network inhibition [7] 8.79%

COc1ccc(-n2c(Cn3c(=O)sc4ccccc43)nnc2SCC(N)=O)cc1
inactive: growth inhibition [1] -10.9% | growth inhibition [2] -0.695% | viability increase [3] 0.09% | viability [4] 101% | viability [5] 101% | inhibition [6] 1.29% | RAM network inhibition [7] 0.06%

CCOc1ccc(-c2nc(C#N)c(N3CCN(Cc4ccccc4)CC3)o2)cc1
inactive: growth inhibition [1] -4.62% | growth inhibition [2] 8.5% | viability increase [3] -0.05% | viability [4] 78.6% | viability [5] 87.2% | inhibition [6] -0.36% | RAM network inhibition [7] 3.33%

Cn1c(C(=O)N2CCN(C3CCCCC3)CC2)cc2c(=O)n(C)c3ccccc3c21
inactive: growth inhibition [1] -0.185% | growth inhibition [2] 4.76% | viability increase [3] -1.32% | viability [4] 105% | viability [5] 101% | inhibition [6] 1.2% | RAM network inhibition [7] 0.21%

O=C(CCCCn1c(=O)[nH]c2ccccc2c1=O)N1CCN(c2ncccn2)CC1
inactive: growth inhibition [1] -13.4% | growth inhibition [2] -20.2% | viability increase [3] -1.54% | viability [4] 104% | viability [5] 105% | inhibition [6] 0.76% | RAM network inhibition [7] 0.58%

O=C(CSC1=NS(=O)(=O)c2ccccc21)Nc1ccccc1
inactive: viability increase [3] -2.73% | viability [4] 94.3% | viability [5] 104% | inhibition [6] -0.07% | RAM network inhibition [7] -0.47%
active: growth inhibition [1] 56.7% | growth inhibition [2] 96.9%

Cc1nc(-c2ccc3c(c2)OCO3)cs1
inactive: growth inhibition [1] -3.71% | growth inhibition [2] -1.42% | viability increase [3] 0.2% | viability [4] 102% | viability [5] 101% | inhibition [6] 1.68% | RAM network inhibition [7] 2.38%

CS(=O)(=O)c1ccc2nc(NC(=O)C3CCCCC3)sc2c1
inactive: growth inhibition [1] -0.52% | growth inhibition [2] -7.79% | viability increase [3] -7.36% | viability [4] 72.2% | viability [5] 77.3% | inhibition [6] 0.96% | RAM network inhibition [7] 0.41%

COc1ccc(-c2nnc(SCC(=O)NC(C)C)n2CC2CCCO2)cc1OC (configuration not stated)
inactive: growth inhibition [1] 1.07% | growth inhibition [2] -3.87% | viability increase [3] 0.35% | viability [4] 103% | viability [5] 98.3% | inhibition [6] 1.69% | RAM network inhibition [7] -0.58%

Cn1c(SCC(=O)N2CCCCC2)nc2c([nH]c3ccccc32)c1=O
inactive: growth inhibition [1] -3.83% | growth inhibition [2] -3.68% | viability increase [3] -6.06% | viability [4] 61.4% | viability [5] 44% | inhibition [6] 2.85% | RAM network inhibition [7] 4.75%

Cc1cc(C)c(S(=O)(=O)N2CCN(C)CC2)c(C)c1
inactive: growth inhibition [1] -9.57% | growth inhibition [2] -13.9% | viability increase [3] 1.1% | viability [4] 101% | viability [5] 101% | inhibition [6] 0.885% | RAM network inhibition [7] 1.78%

CCN(CC)S(=O)(=O)c1ccc(-c2nnco2)cc1
inactive: growth inhibition [1] -23.5% | growth inhibition [2] -16.6% | viability increase [3] -0.57% | viability [4] 100% | viability [5] 97.9% | inhibition [6] 3.09% | RAM network inhibition [7] 1.46%

CCSCCOC(=O)C1=C(C)N(C)C(=O)NC1c1cc(OC)ccc1OC (configuration not stated)
inactive: growth inhibition [1] 0.26% | growth inhibition [2] -2.77% | viability increase [3] 1.05% | viability [4] 94.2% | viability [5] 93.8% | inhibition [6] 0.645% | RAM network inhibition [7] 2.69%

CC(=NCc1ccccc1)C1=C(O)COC1=O
inactive: growth inhibition [1] 5.52% | growth inhibition [2] 8.4% | viability increase [3] -1.47% | viability [4] 100% | viability [5] 92.7% | inhibition [6] 1.06% | RAM network inhibition [7] 4.28%

Cc1ccc(CSc2nnc(Cn3c(=O)sc4ccccc43)n2C)cc1
inactive: growth inhibition [1] -10.6% | growth inhibition [2] 5.88% | viability increase [3] 2.44% | viability [4] 95.8% | viability [5] 88.2% | inhibition [6] 2.75% | RAM network inhibition [7] 6.03%

COc1cc(C(c2sc3nc(C)nn3c2O)N2CC(C)OC(C)C2)cc(OC)c1OC (configuration not stated)
inactive: growth inhibition [1] -0.68% | growth inhibition [2] -4.15% | viability increase [3] -2.37% | viability [4] 93.6% | viability [5] 90.1% | inhibition [6] 0.73% | RAM network inhibition [7] 2.94%

Cc1c(NC(=O)C(C)N2C(=O)C3C4C=CC(C4)C3C2=O)c(=O)n(-c2ccccc2)n1C (configuration not stated)
inactive: growth inhibition [1] -8.7% | growth inhibition [2] -11.3% | viability increase [3] -0.72% | viability [4] 95.4% | viability [5] 93.2% | inhibition [6] 1.39% | RAM network inhibition [7] 2.56%

Cc1c(NC(=O)C2CC=CCC2C(=O)O)c(=O)n(-c2ccccc2)n1C (configuration not stated)
inactive: growth inhibition [1] -5.59% | growth inhibition [2] -6.86% | viability increase [3] -0.87% | viability [4] 101% | viability [5] 94.3% | inhibition [6] 1.54% | RAM network inhibition [7] 1.99%

O=C(Nn1nnnc1Nc1ccccc1)C12CC3CC(CC(C3)C1)C2
inactive: growth inhibition [1] -3.62% | growth inhibition [2] -2.85% | viability increase [3] -5.83% | viability [4] 85.2% | viability [5] 86.5% | inhibition [6] 2.17% | RAM network inhibition [7] 4.63%

c1ccc2[nH]c(SCCN3CCOCC3)nc2c1
inactive: growth inhibition [1] -2.45% | growth inhibition [2] 8.19% | viability increase [3] -1.11% | viability [4] 98.9% | viability [5] 104% | inhibition [6] -0.025% | RAM network inhibition [7] 1.35%

O=C(Cn1nc(-c2ccccc2)ccc1=O)N1CCOCC1
inactive: growth inhibition [1] 4.29% | growth inhibition [2] 8.44% | viability increase [3] -0.71% | viability [4] 96% | viability [5] 108% | inhibition [6] -0.155% | RAM network inhibition [7] 0.21%

CCN1c2ccccc2NC2C1C(C(C)=O)C(=O)N2c1ccc(Cl)cc1 (configuration not stated)
inactive: growth inhibition [1] -2.96% | growth inhibition [2] -9.21% | viability increase [3] -5.03% | viability [4] 84.3% | viability [5] 72.2% | inhibition [6] 1.32% | RAM network inhibition [7] 5.6%

Cc1nn(Cc2ccccc2)c(N)c1-c1ccccc1
inactive: growth inhibition [1] -8.39% | growth inhibition [2] -9.23% | viability increase [3] -0.57% | viability [4] 95.2% | viability [5] 87.1% | inhibition [6] 2.53% | RAM network inhibition [7] 2.53%
